From ChEMBL document CHEMBL1140164, “Isosorbide-2-carbamate esters: potent and selective butyrylcholinesterase inhibitors” (J Med Chem, 2008)
Calls of active or inactive are those of the source. No cut-off for these calls is given here.

Legend:
[1] = Selectivity ratio of IC50 for electric eel AchE to IC50 for human plasma BuchE
[2] = biological target: Acetylcholinesterase (Electrophorus electricus) (UniProt O42275); experiment: Inhibition of electric eel AchE at 100 uM by Ellman's method
Outline: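 Ellman assay with electric eel AChE and ATCI as substrate, phosphate buffer pH 8.0, DTNB (0.5 mM solution). Enzyme and inhibitor incubated 30 min before substrate addition; absorbance read at 405 nm over 5 min. […] Triplicate.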

Cholinesterase [3] = biological target: T1, Cholinesterase (Homo sapiens, UniProt P06276); experiment: Inhibition of human plasma BuchE at 100 uM by Ellman's method; type: cell-free
T1 sequence (P06276 whole entry): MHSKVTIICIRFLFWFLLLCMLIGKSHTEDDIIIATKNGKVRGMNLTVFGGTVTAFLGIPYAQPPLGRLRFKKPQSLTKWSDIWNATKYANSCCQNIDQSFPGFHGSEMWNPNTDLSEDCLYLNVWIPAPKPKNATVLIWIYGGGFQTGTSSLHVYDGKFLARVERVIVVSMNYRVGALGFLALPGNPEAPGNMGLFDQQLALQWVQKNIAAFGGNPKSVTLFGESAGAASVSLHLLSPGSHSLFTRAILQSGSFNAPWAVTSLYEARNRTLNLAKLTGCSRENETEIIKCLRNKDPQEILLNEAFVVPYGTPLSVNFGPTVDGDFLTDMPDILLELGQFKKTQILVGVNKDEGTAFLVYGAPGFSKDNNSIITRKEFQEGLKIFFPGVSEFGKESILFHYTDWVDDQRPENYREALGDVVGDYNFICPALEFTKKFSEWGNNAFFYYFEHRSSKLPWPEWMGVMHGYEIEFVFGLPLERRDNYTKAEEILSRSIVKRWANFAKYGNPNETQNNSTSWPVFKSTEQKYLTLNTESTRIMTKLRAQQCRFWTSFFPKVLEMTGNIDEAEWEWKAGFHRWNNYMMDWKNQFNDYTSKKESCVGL
Outline: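 Ellman assay using human plasma (or purified plasma BuChE) in phosphate buffer pH 8.0 with DTNB (0.5 mM solution); 30 min enzyme–inhibitor preincubation, then BTCI (0.5 mM solution) added and rate read at 405 nm over 5 min. Percent inhibition determined at 100 µM inhibitor; triplicate.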

Cholinesterase [4] = biological target: T1, Cholinesterase; experiment: Inhibition of human plasma BuchE by Ellman's method; type: cell-free
Acetylcholinesterase [5] = biological target: Acetylcholinesterase (Electrophorus electricus, UniProt O42275); experiment: Inhibition of electric eel AchE by Ellman's method
Acetylcholinesterase (Electrophorus electricus, UniProt O42275), sequence (O42275 whole entry): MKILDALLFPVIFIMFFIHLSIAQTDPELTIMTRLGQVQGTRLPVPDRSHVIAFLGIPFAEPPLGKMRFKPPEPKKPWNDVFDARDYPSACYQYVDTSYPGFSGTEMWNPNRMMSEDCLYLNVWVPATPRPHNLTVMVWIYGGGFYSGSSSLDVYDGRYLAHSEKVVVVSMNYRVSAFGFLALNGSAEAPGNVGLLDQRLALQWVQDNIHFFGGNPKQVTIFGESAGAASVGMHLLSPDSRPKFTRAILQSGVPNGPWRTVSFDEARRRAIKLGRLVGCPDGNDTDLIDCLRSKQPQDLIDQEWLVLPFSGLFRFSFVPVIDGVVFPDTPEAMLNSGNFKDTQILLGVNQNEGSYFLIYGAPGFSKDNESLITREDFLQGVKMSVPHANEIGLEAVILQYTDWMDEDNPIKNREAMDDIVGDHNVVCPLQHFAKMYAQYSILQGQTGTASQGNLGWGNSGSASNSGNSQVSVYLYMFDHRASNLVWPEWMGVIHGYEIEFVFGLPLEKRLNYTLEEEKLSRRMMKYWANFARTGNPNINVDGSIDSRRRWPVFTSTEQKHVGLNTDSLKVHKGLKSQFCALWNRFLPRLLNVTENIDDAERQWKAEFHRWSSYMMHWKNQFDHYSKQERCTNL

Cholinesterase [6] = biological target: T1, Cholinesterase; experiment: Inhibition of human plasma BuchE using variable substrate levels by carbamylation assay; type: cell-free
Outline: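 Time-course carbamylation with purified human plasma BuChE (1.2 × 10^-3 mg/mL), fixed inhibitor concentration, substrate varied 0.5-10 mM; preincubation sampled at 0-60 min intervals, then DTNB 0.3 mM plus substrate added and read at 412 nm for 5 min. Data plotted as ln E/E_T versus time.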

Cholinesterase [7] = biological target: T1, Cholinesterase; experiment: Inhibition of human plasma BuchE in presence of edrophonium by carbamylation assay; type: cell-free
Outline: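 Carbamylation time course with purified human plasma BuChE (1.2 × 10^-3 mg/mL) and inhibitor at 1 mM in the presence of 5 mM edrophonium; activity sampled over 60 min preincubation, measured with DTNB 0.3 mM and substrate at 412 nm for 5 min.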

Plasma = experiment: Stability in 50% human plasma assessed as drug hydrolysis at 10 to 100 uM by HPLC; type: ADME, cell-free
Outline: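 Pooled citrated human venous plasma diluted with pH 7.4 phosphate buffer to 50%, showing normal adult BuChE activity. Compound added in acetonitrile and incubated at 37 °C. Aliquots taken at intervals, quenched in 2% ZnSO4·7H2O in MeCN-H2O (1:1) plus acetonitrile, vortexed and centrifuged. Supernatant analysed by reversed-phase HPLC with a gradient of pH 2.5 phosphate buffer:acetonitrile, 50:50 to 20:80 over 20 min.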

Homo sapiens = species: Homo sapiens; experiment: Selectivity ratio of IC50 for human erythrocyte AchE to IC50 for human plasma BuchE
Acetylcholinesterase [8] = biological target: Acetylcholinesterase (Homo sapiens, UniProt P22303); experiment: Inhibition of human erythrocyte AchE by Ellman's method
Acetylcholinesterase (Homo sapiens, UniProt P22303), sequence (P22303 whole entry): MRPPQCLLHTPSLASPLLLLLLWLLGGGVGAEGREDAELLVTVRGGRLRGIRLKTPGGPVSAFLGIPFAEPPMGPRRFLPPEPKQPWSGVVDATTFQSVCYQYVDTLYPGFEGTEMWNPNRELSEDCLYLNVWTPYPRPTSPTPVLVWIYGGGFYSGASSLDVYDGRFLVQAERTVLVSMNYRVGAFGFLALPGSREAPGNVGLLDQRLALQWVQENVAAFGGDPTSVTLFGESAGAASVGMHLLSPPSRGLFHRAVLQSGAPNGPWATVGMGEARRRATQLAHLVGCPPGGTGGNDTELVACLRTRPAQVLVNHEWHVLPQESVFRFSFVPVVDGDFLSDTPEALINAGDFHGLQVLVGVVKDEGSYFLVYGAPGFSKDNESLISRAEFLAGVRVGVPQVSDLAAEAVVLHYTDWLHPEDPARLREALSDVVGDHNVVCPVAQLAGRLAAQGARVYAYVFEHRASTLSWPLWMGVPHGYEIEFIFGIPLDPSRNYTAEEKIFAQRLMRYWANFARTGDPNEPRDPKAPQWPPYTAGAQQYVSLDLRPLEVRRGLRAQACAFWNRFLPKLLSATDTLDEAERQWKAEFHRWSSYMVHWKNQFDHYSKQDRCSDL

Cholinesterase [9] = biological target: T1, Cholinesterase; experiment: Inhibition of human plasma BuchE after 60 mins by carbamylation assay; type: cell-free
Outline: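 Purified human plasma BuChE (1.2 × 10^-3 mg/mL) preincubated with inhibitor in buffer in a cuvette for up to 60 min, readings at 0, 5, 10, 20, 30, 40, 50, 60 min; DTNB 0.3 mM and substrate then added, reaction followed at 412 nm for 5 min.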

Acetylcholinesterase (Electrophorus electricus), sequence (O42275 24-633 limits assumed): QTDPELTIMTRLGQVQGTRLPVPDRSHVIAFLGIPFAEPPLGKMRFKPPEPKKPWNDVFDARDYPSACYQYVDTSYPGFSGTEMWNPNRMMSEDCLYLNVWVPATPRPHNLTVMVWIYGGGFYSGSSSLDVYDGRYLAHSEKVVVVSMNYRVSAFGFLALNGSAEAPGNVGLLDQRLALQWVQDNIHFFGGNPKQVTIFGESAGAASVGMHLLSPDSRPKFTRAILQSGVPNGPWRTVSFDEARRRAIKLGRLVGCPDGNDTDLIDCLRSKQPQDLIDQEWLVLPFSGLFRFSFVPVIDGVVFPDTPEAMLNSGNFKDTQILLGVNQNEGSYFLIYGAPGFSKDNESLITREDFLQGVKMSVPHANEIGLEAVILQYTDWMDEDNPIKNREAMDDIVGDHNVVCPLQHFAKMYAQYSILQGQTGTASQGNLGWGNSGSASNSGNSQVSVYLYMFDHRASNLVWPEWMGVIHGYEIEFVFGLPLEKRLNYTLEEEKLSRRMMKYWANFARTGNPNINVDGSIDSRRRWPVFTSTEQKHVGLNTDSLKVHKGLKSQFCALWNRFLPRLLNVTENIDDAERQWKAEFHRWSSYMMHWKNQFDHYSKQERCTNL

| Compound | Ratio IC50 [1] | inhibition [2] | inhibition (Cholinesterase [3]) | IC50 (Cholinesterase [4]) | IC50 (Acetylcholinesterase [5]) | also measured |
| --- | --- | --- | --- | --- | --- | --- |
| CCC(C)NC(=O)O[C@H]1CO[C@H]2[C@@H]1OC[C@H]2OC(=O)c1ccccc1 (some centres not stated) | 1390 | 31% | 99% | 0.072 µM | – | – |
| O=C(NCc1ccccc1)O[C@H]1CO[C@H]2[C@@H]1OC[C@H]2OC(=O)OS(=O)(=O)C(F)(F)F | – | – | – | 0.359 µM | – | – |
| O=C(NCc1ccccc1)O[C@H]1CO[C@H]2[C@@H]1OC[C@H]2OC(=O)c1ccc(-c2ccccc2)cc1 | 4190 | 89% | 99% | 0.012 µM | 51.6 µM | – |
| O=C(Nc1ccc(Cl)c(Cl)c1)O[C@H]1CO[C@H]2[C@@H]1OC[C@H]2OC(=O)c1ccccc1 | – | 70% | 38% | – | – | – |
| CNC(=O)O[C@H]1CO[C@H]2[C@@H]1OC[C@H]2OC(=O)c1ccccc1 | 150 | 54% | 93% | 0.669 µM | – | – |
| O=C(/C=C/c1ccc(O)cc1)O[C@@H]1CO[C@H]2[C@@H]1OC[C@@H]2OC(=O)NCc1ccccc1 | 821 | 81% | 100% | 0.073 µM | 60.4 µM | – |
| O=C(NCc1ccccc1)O[C@H]1CO[C@H]2[C@@H]1OC[C@H]2OC(=O)c1cccnc1 | 1750 | 33% | 99% | 0.057 µM | – | – |
| O=C(NC1CCCCC1)O[C@H]1CO[C@H]2[C@@H]1OC[C@H]2O[N+](=O)[O-] | > 40 | 30% | 99% | 2.5 µM | – | – |
| CCCNC(=O)O[C@H]1CO[C@H]2[C@@H]1OC[C@H]2O[N+](=O)[O-] | 2380 | 1% | 93% | 0.639 µM | 1520 µM | – |
| O=C(NCc1ccccc1)O[C@H]1CO[C@H]2[C@@H]1OC[C@H]2OC(=O)C1CCCC1 | 9380 | 88% | 99% | 0.006 µM | 56.3 µM | – |
| C=CC[N+](C)(C)c1ccc(CCC(=O)CCc2ccc([N+](C)(C)CC=C)cc2)cc1 | – | – | – | – | 0.063 µM | – |
| CCCCNC(=O)O[C@H]1CO[C@H]2[C@@H]1OC[C@H]2O[N+](=O)[O-] | 1610 | 32% | 92% | 0.894 µM | 1440 µM | – |
| CS(=O)(=O)OC(=O)O[C@@H]1CO[C@H]2[C@@H]1OC[C@@H]2OC(=O)NCc1ccccc1 | – | 3% | 9.8% | – | – | – |
| CCCCCCc1ccc(C(=O)O[C@@H]2CO[C@H]3[C@@H]2OC[C@@H]3OC(=O)NCc2ccccc2)cc1 | – | – | – | 2.8 µM | – | – |
| O=C(Nc1ccccc1)O[C@H]1CO[C@H]2[C@@H]1OC[C@H]2O[N+](=O)[O-] | – | 23% | 37% | – | – | – |
| O=C(Nc1cccc(C(F)(F)F)c1)O[C@H]1CO[C@H]2[C@@H]1OC[C@H]2O[N+](=O)[O-] | – | 12% | 10% | – | – | – |
| O=C(/C=C/c1ccccc1)O[C@@H]1CO[C@H]2[C@@H]1OC[C@@H]2OC(=O)NCc1ccccc1 | 729 | 82% | 96% | 0.137 µM | 55.9 µM | – |

| Compound | Ratio IC50 [1] | inhibition [2] | inhibition (Cholinesterase [3]) | IC50 (Cholinesterase [4]) | IC50 (Acetylcholinesterase [5]) | also measured |
| --- | --- | --- | --- | --- | --- | --- |
| O=C(NCc1ccccc1)O[C@H]1CO[C@H]2[C@@H]1OC[C@H]2O | > 27 | 15% | 95% | 3.7 µM | – | – |
| CC(C)NP(=O)(NC(C)C)OP(=O)(NC(C)C)NC(C)C [TETRAISOPROPYL PYROPHOSPHORAMIDE] | – | – | – | – | 2.5 µM | – |
| O=C(NCc1ccccc1)O[C@H]1CO[C@H]2[C@@H]1OC[C@H]2OC(=O)c1ccccc1 | 63300 | 21% | 99% | 0.0043 µM | 273 µM | Activity (Cholinesterase [6]): Dose-dependent effect; Activity (Cholinesterase [7]): inactive; Stability (Plasma): Stable; Ratio IC50 (Homo sapiens): 51000; IC50 (Acetylcholinesterase [8]): 221 µM |
| O=C(NCc1ccccc1)O[C@H]1CO[C@H]2[C@@H]1OC[C@H]2OC(=O)C1CC1 | 300 | 55% | 97% | 0.334 µM | – | – |
| Cc1ccc(S(=O)(=O)C(=O)O[C@@H]2CO[C@H]3[C@@H]2OC[C@@H]3OC(=O)NCc2ccccc2)cc1 | – | 66% | 25% | – | – | – |
| CCNC(=O)O[C@H]1CO[C@H]2[C@@H]1OC[C@H]2O[N+](=O)[O-] | – | 1% | 73% | 3.9 µM | – | – |
| O=C(NCc1ccccc1)O[C@H]1CO[C@H]2[C@@H]1OC[C@H]2O[N+](=O)[O-] | > 2000 | 35% | 96% | 0.051 µM | – | IC50 (Cholinesterase [9]): 0.0036 µM |
| CC(=O)O[C@@H]1CO[C@H]2[C@@H]1OC[C@@H]2OC(=O)NCc1ccccc1 | > 25 | 12% | 97% | 4.1 µM | – | – |
| O=C(Nc1ccc(Cl)c(Cl)c1)O[C@H]1CO[C@H]2[C@@H]1OC[C@H]2O[N+](=O)[O-] | – | 78% | 28% | – | 9.9 µM | – |
| O=C(NCc1ccccc1)O[C@H]1CO[C@H]2[C@@H]1OC[C@H]2OC(=O)c1cccc2ccccc12 | 1340 | 86% | 99% | 0.028 µM | 37.6 µM | – |
| CNC(=O)O[C@H]1CO[C@H]2[C@@H]1OC[C@H]2O[N+](=O)[O-] | – | 67% | 82% | 5.1 µM | 17.2 µM | – |
| O=C(Nc1ccccc1Cl)O[C@H]1CO[C@H]2[C@@H]1OC[C@H]2O[N+](=O)[O-] | – | 24% | 11% | – | – | – |
| CCC(=O)O[C@@H]1CO[C@H]2[C@@H]1OC[C@@H]2OC(=O)NCc1ccccc1 | > 100 | 5% | 97% | 0.98 µM | – | – |
| O=C(NCc1ccccc1)O[C@H]1CO[C@H]2[C@@H]1OC[C@H]2OC(=O)c1ccc2ccccc2c1 | 1370 | 80% | 100% | 0.032 µM | 43.4 µM | – |
| O=C(Nc1cccc(Cl)c1)O[C@H]1CO[C@H]2[C@@H]1OC[C@H]2O[N+](=O)[O-] | – | 24% | 11% | – | – | – |
| O=C(NCc1ccccc1)O[C@H]1CO[C@H]2[C@@H]1OC[C@H]2OC(=O)c1ccncc1 | – | 24% | 97% | 0.088 µM | – | – |
| CCCCC(=O)O[C@@H]1CO[C@H]2[C@@H]1OC[C@@H]2OC(=O)NCc1ccccc1 | > 142 | 4% | 95% | 0.7 µM | – | – |
